Laboratory results reported in ChEMBL document CHEMBL3525987, “Assessment of exposure of metabolites in preclinical species and humans at steady state from the single-dose radiolabeled absorption, distribution, metabolism, and excretion studies: a case study” (Drug Metab Dispos, 2012).

Columns and labels:
Homo sapiens [1] = assay: Drug level in human plasma treated with [14C]lixivaptan at 100 mg, po administered as single dose measured after 12 hrs by liquid scintillation counting; type: ADME, organism-based; design: dosed compound name [14C]lixivaptan; conditions: in vivo
Procedure, shortened: (§1)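 Healthy male volunteers fasted ≥10 h, given single oral 100 mg (200 µCi) [14C]drug as two 50-mg capsules with 250 ml water. Plasma (from ~50 ml blood) at 0.5, 2, 4, 8, 12, 24, 36 h, profiled per subject. Acetonitrile extraction, C18 radio-HPLC with 0.2% formic acid acetonitrile/water gradient, on-line radioactivity detection as % plasma radioactivity; ng-equiv/ml from % × total radioactivity.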

[2] = Retention time of the compound by HPLC analysis; type: physicochemical; design: dosed compound name [14C]lixivaptan
Homo sapiens [3] = assay: Drug level in human plasma treated with [14C]lixivaptan at 100 mg, po administered as single dose measured after 36 hrs by liquid scintillation counting; type: ADME, organism-based; design: dosed compound name [14C]lixivaptan; conditions: in vivo; procedure, shortened: as §1
Homo sapiens [4] = assay: Drug level in human plasma treated with [14C]lixivaptan at 100 mg, po administered as single dose measured after 2 hrs by liquid scintillation counting; type: ADME, organism-based; design: dosed compound name [14C]lixivaptan; conditions: in vivo; procedure, shortened: as §1
Homo sapiens [5] = assay: Drug level in human plasma treated with [14C]lixivaptan at 100 mg, po administered as single dose measured after 24 hrs by liquid scintillation counting; type: ADME, organism-based; design: dosed compound name [14C]lixivaptan; conditions: in vivo; procedure, shortened: as §1
Homo sapiens [6] = assay: Drug level in human plasma treated with [14C]lixivaptan at 100 mg, po administered as single dose measured after 4 hrs by liquid scintillation counting; type: ADME, organism-based; design: dosed compound name [14C]lixivaptan; conditions: in vivo; procedure, shortened: as §1
Homo sapiens [7] = assay: Drug level in human plasma treated with [14C]lixivaptan at 100 mg, po administered as single dose measured after 8 hrs by liquid scintillation counting; type: ADME, organism-based; design: dosed compound name [14C]lixivaptan; conditions: in vivo; procedure, shortened: as §1
Homo sapiens [8] = assay: Drug level in human plasma treated with [14C]lixivaptan at 100 mg, po administered as single dose measured after 0.5 hrs by liquid scintillation counting; type: ADME, organism-based; design: dosed compound name [14C]lixivaptan; conditions: in vivo; procedure, shortened: as §1
Canis familiaris [9] = assay: Toxicity in beagle dog treated with [14C]lixivaptan at 10 mg/kg, po administered as single dose via gavage; type: organism-based, Canis lupus familiaris; design: dose 10 mg/kg, dosed compound name [14C]lixivaptan, route oral; conditions: in vivo
Rattus norvegicus [10] = assay: Drug level in female Sprague-Dawley rat plasma treated with [14C]lixivaptan at 10 mg/kg, po administered as single dose via gavage measured after 24 hrs by liquid scintillation counting; type: ADME, organism-based; design: dose 10 mg/kg, dosed compound name [14C]lixivaptan, route oral; conditions: in vivo
Procedure, shortened: (§2)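 Sprague-Dawley rats (9/gender) were fasted 18 h and gavaged once with [14C]lixivaptan at 10 mg/kg (10 ml/kg), about 29.8 µCi/mg, suspended in deionized water with pluronic F68. Plasma came by cardiac puncture under isoflurane at 1, 8 and 24 h (3/gender/time) and was extracted twice with 2 volumes of acetonitrile. C18 radio-HPLC with a flow scintillation detector gave percent of plasma radioactivity per peak.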

Rattus norvegicus [11] = assay: Drug level in female Sprague-Dawley rat plasma treated with [14C]lixivaptan at 10 mg/kg, po administered as single dose via gavage measured after 8 hrs by liquid scintillation counting; type: ADME, organism-based; design: dose 10 mg/kg, dosed compound name [14C]lixivaptan, route oral; conditions: in vivo
Procedure, shortened: (§3)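 Single oral gavage of [14C]drug (10 mg/kg, 10 ml/kg) as suspension in deionized water with pluronic F68, ~29.8 µCi/mg; SD rats fasted 18 h, fed 4 h post-dose. Blood by cardiac puncture under isoflurane, 3 rats/time/gender, into K2EDTA at 1, 8, 24 h; plasma extracted twice with 2 vol acetonitrile, radio-HPLC on C18 with flow radioactivity detection, expressed as % plasma radioactivity.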

Canis familiaris [12] = assay: Drug level in beagle dog plasma treated with [14C]lixivaptan at 10 mg/kg, po administered as single dose measured after 24 hrs by liquid scintillation counting; type: ADME, organism-based, Canis lupus familiaris; design: dose 10 mg/kg, dosed compound name [14C]lixivaptan, route oral; conditions: in vivo
Procedure, shortened: (§4)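 Four male beagles fasted 18 h were gavaged once with [14C]lixivaptan at 10 mg/kg (2 ml/kg). The 5.0 mg/ml suspension was in deionized water with pluronic F68 (1.04 µCi/mg). Jugular K2EDTA plasma was taken at 2, 8 and 24 h and extracted twice with 2 volumes of acetonitrile. Profiling used C18 radio-HPLC (ammonium formate/acetonitrile gradient) with on-line flow scintillation detection. Each peak is reported as percent of plasma radioactivity.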

Canis familiaris [13] = assay: Drug level in beagle dog plasma treated with [14C]lixivaptan at 10 mg/kg, po administered as single dose measured after 8 hrs by liquid scintillation counting; type: ADME, organism-based, Canis lupus familiaris; design: dose 10 mg/kg, dosed compound name [14C]lixivaptan, route oral; conditions: in vivo; procedure, shortened: as §4
Rattus norvegicus [14] = assay: Drug level in female Sprague-Dawley rat plasma treated with [14C]lixivaptan at 10 mg/kg, po administered as single dose via gavage measured after 1 hr by liquid scintillation counting; type: ADME, organism-based; design: dose 10 mg/kg, dosed compound name [14C]lixivaptan, route oral; conditions: in vivo; procedure, shortened: as §2
Rattus norvegicus [15] = assay: Drug level in male Sprague-Dawley rat plasma treated with [14C]lixivaptan at 10 mg/kg, po administered as single dose via gavage measured after 1 hr by liquid scintillation counting; type: ADME, organism-based; design: dose 10 mg/kg, dosed compound name [14C]lixivaptan, route oral; conditions: in vivo; procedure, shortened: as §3
Rattus norvegicus [16] = assay: Toxicity in female Sprague-Dawley rat treated with [14C]lixivaptan at 10 mg/kg, po administered as single dose via gavage; type: organism-based; design: dose 10 mg/kg, dosed compound name [14C]lixivaptan, route oral; conditions: in vivo
Rattus norvegicus [17] = assay: Toxicity in male Sprague-Dawley rat treated with [14C]lixivaptan at 10 mg/kg, po administered as single dose via gavage; type: organism-based; design: dose 10 mg/kg, dosed compound name [14C]lixivaptan, route oral; conditions: in vivo
Canis familiaris [18] = assay: Drug level in beagle dog plasma treated with [14C]lixivaptan at 10 mg/kg, po administered as single dose measured after 2 hrs by liquid scintillation counting; type: ADME, organism-based, Canis lupus familiaris; design: dose 10 mg/kg, dosed compound name [14C]lixivaptan, route oral; conditions: in vivo; procedure, shortened: as §4
Homo sapiens [19] = assay: AUC in human treated with [14C]lixivaptan at 100 mg, po qd for 7 days; type: ADME, organism-based, Plasma; design: dosed compound name [14C]lixivaptan; conditions: in vivo, 168 h
Homo sapiens [20] = assay: AUC (0 to 24 hrs) in human treated with [14C]lixivaptan at 100 mg, po administered as single dose; type: ADME, organism-based, Plasma; design: time < 24 hr, dose 100 mg, route oral, dosed compound name [14C]lixivaptan; conditions: in vivo
Procedure, shortened: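 Healthy young men fasted 10 h and took one oral dose of [14C]lixivaptan, 100 mg (200 µCi) as two capsules with water, eating 4 h later. Plasma from each subject at 0.5, 2, 4, 8, 12, 24 and 36 h was acetonitrile-extracted and profiled by C18 radio-HPLC (formic acid/acetonitrile gradient) with flow detection. Component concentrations were % of radioactivity × total plasma radioactivity, giving AUC0-24 in ng-equiv.h/ml.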

Homo sapiens [21] = assay: AUC at steady state in human treated with [14C]lixivaptan at 100 mg, po qd for 7 days by LC/MS/MS analysis; type: ADME, organism-based, Plasma; design: dosed compound name Lixivaptan; conditions: in vivo, 168 h
Procedure, shortened: (§5)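 Phase 1 human study with lixivaptan 100 mg orally once daily and blood taken on the final day. Parent and two abundant metabolites were quantified in plasma with a validated LC-MS/MS assay.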

Homo sapiens [22] = assay: Drug concentration at steady state in human treated with [14C]lixivaptan at 100 mg, po qd for 7 days by LC/MS/MS analysis; type: ADME, organism-based; design: dosed compound name Lixivaptan; conditions: in vivo, 168 h; procedure, shortened: as §5
Homo sapiens [23] = assay: Cmax in human treated with [14C]lixivaptan at 100 mg, po qd for 7 days; type: ADME, organism-based; design: dose 100 mg, route oral, dosed compound name [14C]lixivaptan; conditions: in vivo, 168 h
Canis familiaris [24] = assay: AUC (0 to 24 hrs) in beagle dog treated with [14C]lixivaptan at 10 mg/kg, po administered as single dose; type: ADME, organism-based, Canis lupus familiaris, Plasma; design: time < 24 hr, dose 10 mg/kg, dosed compound name [14C]lixivaptan, route oral; conditions: in vivo
Rattus norvegicus [25] = assay: AUC (0 to 24 hrs) in male Sprague-Dawley rat treated with [14C]lixivaptan at 10 mg/kg, po administered as single dose via gavage; type: ADME, organism-based, Plasma; design: time < 24 hr, dose 10 mg/kg, dosed compound name [14C]lixivaptan, route oral; conditions: in vivo; procedure, shortened: as §2
Rattus norvegicus [26] = assay: AUC (0 to 24 hrs) in female Sprague-Dawley rat treated with [14C]lixivaptan at 10 mg/kg, po administered as single dose via gavage; type: ADME, organism-based, Plasma; design: time < 24 hr, dose 10 mg/kg, dosed compound name [14C]lixivaptan, route oral; conditions: in vivo; procedure, shortened: as §2
Rattus norvegicus [27] = assay: Drug level in male Sprague-Dawley rat plasma treated with [14C]lixivaptan at 10 mg/kg, po administered as single dose via gavage measured after 8 hrs by liquid scintillation counting; type: ADME, organism-based; design: dose 10 mg/kg, dosed compound name [14C]lixivaptan, route oral; conditions: in vivo; procedure, shortened: as §3
Rattus norvegicus [28] = assay: Drug level in male Sprague-Dawley rat plasma treated with [14C]lixivaptan at 10 mg/kg, po administered as single dose via gavage measured after 24 hrs by liquid scintillation counting; type: ADME, organism-based; design: dose 10 mg/kg, dosed compound name [14C]lixivaptan, route oral; conditions: in vivo; procedure, shortened: as §3

Structure (SMILES): Cc1ccc(F)cc1C(=O)Nc1ccc(C(=O)N2Cc3cccn3C(O)c3ccccc32)c(Cl)c1 (stereo not given)
- Compound recovery (Homo sapiens [1]): 1.6%
- Retention_time [2]: 25.2 min
- Compound recovery (Homo sapiens [3]): 3.8%
- Compound recovery (Homo sapiens [4]): 2.2%
- Compound recovery (Homo sapiens [5]): 4.2%
- Compound recovery (Homo sapiens [6]): 2.4%
- Compound recovery (Homo sapiens [7]): 2.1%
- Compound recovery (Homo sapiens [8]): 2.7%

Structure (SMILES): Cc1ccc(F)cc1C(=O)Nc1ccc(C(=O)N2CC3C=CC(=O)N3Cc3ccccc32)c(Cl)c1 (stereo not given)
- Activity (Canis familiaris [9]): Non-toxic
- Compound recovery (Rattus norvegicus [10]): 2.6%
- Compound recovery (Rattus norvegicus [11]): 25.2%
- Compound recovery (Canis familiaris [12]): 3.9%
- Compound recovery (Canis familiaris [13]): 11.1%
- Compound recovery (Rattus norvegicus [14]): 36.2%
- Compound recovery (Rattus norvegicus [15]): 5.4%
- Activity (Rattus norvegicus [16]): Non-toxic
- Activity (Rattus norvegicus [17]): Non-toxic
- Compound recovery (Canis familiaris [18]): 19.4%

Structure (SMILES): Cc1ccc(F)cc1C(=O)Nc1ccc(C(=O)Nc2ccccc2Cn2cccc2C(=O)O)c(Cl)c1
- Activity (Canis familiaris [9]): Non-toxic
- AUC (Homo sapiens [19]): 2680 ng·h/mL
- Compound recovery (Homo sapiens [1]): 11.2%
- Retention_time [2]: 23.3 min
- Compound recovery (Homo sapiens [3]): 7.6%
- Compound recovery (Homo sapiens [4]): 16.5%
- Compound recovery (Homo sapiens [5]): 11%
- AUC (Homo sapiens [20]): 2680 ng.Eq.hr/ml
- Activity (Rattus norvegicus [16]): Non-toxic
- Activity (Rattus norvegicus [17]): Non-toxic
- Compound recovery (Homo sapiens [6]): 16.8%
- AUCss (Homo sapiens [21]): 3040 ng·h/mL
- Css (Homo sapiens [22]): 454 ng/mL
- Compound recovery (Homo sapiens [7]): 12.2%
- Cmax (Homo sapiens [23]): 290 ng/mL
- Compound recovery (Homo sapiens [8]): 4.1%

Structure (SMILES): Cc1ccc(F)cc1C(=O)Nc1ccc(C(=O)N2C=C3CCC(=O)N3Cc3ccccc32)c(Cl)c1
- Compound recovery (Homo sapiens [1]): 2.1%
- Retention_time [2]: 20.2 min
- Compound recovery (Homo sapiens [4]): 1.5%
- Compound recovery (Homo sapiens [5]): 2.1%
- AUC (Homo sapiens [20]): 268 ng.Eq.hr/ml
- Compound recovery (Homo sapiens [6]): 2.5%
- Compound recovery (Homo sapiens [7]): 2.4%
- Compound recovery (Homo sapiens [8]): 0.6%

Structure (SMILES): Cc1ccc(F)cc1C(=O)Nc1ccc(C(=O)Nc2ccccc2C(=O)O)c(Cl)c1
- Activity (Canis familiaris [9]): Non-toxic
- AUC (Homo sapiens [19]): 5180 ng·h/mL
- Compound recovery (Homo sapiens [1]): 30.1%
- Retention_time [2]: 24.5 min
- AUC (Canis familiaris [24]): 22400 ng.Eq.hr/ml
- Compound recovery (Rattus norvegicus [10]): 97.4%
- Compound recovery (Rattus norvegicus [11]): 42.4%
- Compound recovery (Homo sapiens [3]): 35.2%
- Compound recovery (Homo sapiens [4]): 12.6%
- Compound recovery (Homo sapiens [5]): 38.8%
- AUC (Homo sapiens [20]): 5180 ng.Eq.hr/ml
- AUC (Rattus norvegicus [25]): 32100 ng.Eq.hr/ml
- Compound recovery (Canis familiaris [12]): 38.7%
- Compound recovery (Canis familiaris [13]): 29.7%
- AUC (Rattus norvegicus [26]): 11100 ng.Eq.hr/ml
- Compound recovery (Rattus norvegicus [27]): 73.9%
- Compound recovery (Rattus norvegicus [28]): 67.8%
- Compound recovery (Rattus norvegicus [14]): 9%
- Compound recovery (Rattus norvegicus [15]): 58.5%
- Activity (Rattus norvegicus [16]): Non-toxic
- Activity (Rattus norvegicus [17]): Non-toxic
- Compound recovery (Homo sapiens [6]): 19.6%
- AUCss (Homo sapiens [21]): 6610 ng·h/mL
- Css (Homo sapiens [22]): 658 ng/mL
- Compound recovery (Homo sapiens [7]): 28.4%
- Cmax (Homo sapiens [23]): 278 ng/mL
- Compound recovery (Homo sapiens [8]): 1.5%
- Compound recovery (Canis familiaris [18]): 15.3%
